Experimental data as given in publication PMC6605687 (The Journal of General Physiology, 2019).
Where a chain is given by its changes, count along the chain named. Read-outs that look alike come from different tables or passages of the source.

Key:
Type in all cases: cell-based
rP2X2 Val70Vah = molecular target: T1, rP2X2 Val70Vah (Rattus norvegicus, UniProt P49653); assay: Two-electrode voltage clamp, oocytes expressing rP2X2 Val70Vah
T1 sequence (P49653 1-472): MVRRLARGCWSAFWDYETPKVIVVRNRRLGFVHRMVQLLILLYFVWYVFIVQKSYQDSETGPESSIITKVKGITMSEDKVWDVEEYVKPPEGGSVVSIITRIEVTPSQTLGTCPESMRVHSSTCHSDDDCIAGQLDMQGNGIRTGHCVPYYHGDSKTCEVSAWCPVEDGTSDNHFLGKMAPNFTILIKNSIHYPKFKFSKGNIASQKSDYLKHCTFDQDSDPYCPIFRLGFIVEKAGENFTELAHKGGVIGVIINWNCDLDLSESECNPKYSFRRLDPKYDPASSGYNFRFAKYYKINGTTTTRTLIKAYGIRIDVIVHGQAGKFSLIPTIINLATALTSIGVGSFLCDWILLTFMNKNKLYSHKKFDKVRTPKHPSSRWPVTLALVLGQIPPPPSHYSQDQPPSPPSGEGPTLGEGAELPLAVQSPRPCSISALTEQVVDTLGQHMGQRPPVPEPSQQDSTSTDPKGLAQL

rP2X2 Lys69Arg = molecular target: T2, rP2X2 Lys69Arg (Rattus norvegicus, UniProt P49653, K69R); assay: Two-electrode voltage clamp, oocytes expressing rP2X2 Lys69Arg
T2 sequence (P49653 1-472 K69R): T1 sequence (P49653 1-472) with K69R

rP2X2 Ile185Val = molecular target: T3, rP2X2 Ile185Val (Rattus norvegicus, UniProt P49653, I185V); assay: Two-electrode voltage clamp, oocytes expressing rP2X2 Ile185Val
T3 sequence (P49653 1-472 I185V): T1 sequence (P49653 1-472) with I185V
In short: (§1)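 Mutations were made by site-directed mutagenesis. Xenopus oocytes were injected with rP2X2 mRNA and incubated in L-15 at 18°C. Two-electrode voltage clamp was done 1–2 days later at −40 mV under ND96 perfusion (pH 7.4). ATP concentration-response currents were normalised and fitted to a one-component Hill equation for EC50 and Hill coefficient. Results are mean ± SEM, tested by one-way ANOVA with Dunnett's test against WT.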

rP2X2 Lys71Gln = molecular target: T4, rP2X2 Lys71Gln (Rattus norvegicus, UniProt P49653, K71Q); assay: Two-electrode voltage clamp, oocytes expressing rP2X2 Lys71Gln
T4 sequence (P49653 1-472 K71Q): T1 sequence (P49653 1-472) with K71Q
In short: as §1

rP2X2 Lys308Arg = molecular target: T5, rP2X2 Lys308Arg (Rattus norvegicus, UniProt P49653, K308R); assay: Two-electrode voltage clamp, oocytes expressing rP2X2 Lys308Arg
T5 sequence (P49653 1-472 K308R): T1 sequence (P49653 1-472) with K308R
In short: as §1

rP2X2 Val96Vah = molecular target: T6, rP2X2 Val96Vah (Rattus norvegicus, UniProt P49653); assay: Two-electrode voltage clamp, oocytes expressing rP2X2 Val96Vah
T6 sequence (P49653 1-472): T1 sequence (P49653 1-472)
In short: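 The backbone ester was introduced by nonsense suppression. TAG-mutant rP2X2 mRNA was co-injected into Xenopus oocytes with tRNA enzymatically aminoacylated with 2-hydroxyisovaleric acid. Uncharged tRNA co-injection served as the negative control. After incubation at 18°C, two-electrode voltage clamp was done at −40 mV in ND96 (pH 7.4). ATP concentration-response data were normalised and Hill-fitted for EC50 and nH, given as mean ± SEM.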

Fold increase in EC50, Val70Vah versus WT (rP2X2 Val70Vah; Val70Vah compared with WT): fourfold | EC50 (rP2X2 Val70Vah; Val70Vah, mean ± SEM): 0.12 ± 0.002 mM | EC50 (rP2X2 Lys69Arg): > 5 mM | EC50 (rP2X2 Lys69Arg; mean ± SEM): 6 mM | EC50 (rP2X2 Ile185Val): 0.023 ± 0.003 mM | EC50 (rP2X2 Lys71Gln): 6.3 mM | EC50 (rP2X2 Lys308Arg): 6 mM | EC50 (rP2X2 Val96Vah): 0.027 ± 0.002 mM | Effect of Vah incorporation on EC50 (in words) (rP2X2 Val96Vah; Val96Vah compared with WT): did not affect the ATP EC50
Compound: Nc1ncnc2c1ncn2[C@@H]1O[C@H](COP(=O)(O)OP(=O)(O)OP(=O)(O)O)[C@@H](O)[C@H]1O [ATP, Adenosine 5′-triphosphate]
